Consider one molecule from ChEMBL document CHEMBL3272092, “Synthesis and antihypertensive activity of 5-thio-2-pyridinecarboxylic acid derivatives” (J Med Chem, 1978).

In data set [1] the test system is Rattus norvegicus. The data set can be described thus: Antihypertensive activity in spontaneous hypertensive rat model assessed as decrease in blood pressure at 100 mg/kg, po administered for 2 to 4 days measured on day 2 to day 4. It is filed as functional. In short, it runs like this:
(§1)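 SHR, 4–6 per drug, were dosed daily by gavage for 2 or 4 consecutive days in 3% cornstarch, 5% PEG-400 and 1 drop Tween 80 per mL. After 1 h acclimation, systolic pressure was read by tail-cuff (inflated to 250 mmHg, then lowered; pulse reemergence), at least three readings, at 1, 2, 3 and 24 h post-dose. The peak fall is scored: +, <20 mm up to >80 mm.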

Data set [2] concerns Rattus norvegicus. The data set can be described thus: Antihypertensive activity in spontaneous hypertensive rat model assessed as decrease in blood pressure at 200 mg/kg, po administered for 2 to 4 days measured on day 2 to day 4. The class given is functional. In short, it runs like this: as §1
In data set [3] the test system is Rattus norvegicus. The data set can be described thus: Toxicity in spontaneous hypertensive rat model assessed as bradycardia at 100 to 200 mg/kg, po administered for 2 to 4 days. Set-up: route oral. The class given is organism-based. The following applies: in vivo. In short, it runs like this: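 Heart rate in SHR was counted from tail-cuff pressure pulses after 1 h acclimation. Rats (4–6 per drug) were gavaged daily for 2 or 4 days at 100 mg/kg (sometimes 200 mg/kg) in 3% cornstarch, 5% PEG-400 and 1 drop Tween 80 per mL. Recordings were at 1, 2, 3 and 24 h after each dose.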

In data set [4] the test system is Canis familiaris. The data set can be described thus: Antihypertensive activity in unanesthetized renal hypertensive Mongrel dog model assessed as change in mean blood pressure at 100 mg/kg, po qd measured on day 1. The class given is functional, Canis lupus familiaris. In short, it runs like this: (§2)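 Unanesthetized renal hypertensive dogs. Arterial pressure was recorded via a hypodermic needle and polyethylene tubing to a pressure transducer. Drug was given orally once daily as solid in a gelatin capsule. Pressure was determined 1.5, 3, 6 and 24 h after each dose, and the maximum change over each daily monitored session is reported.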

For data set [5], the system named is Canis familiaris. The data set can be described thus: Antihypertensive activity in unanesthetized renal hypertensive Mongrel dog model assessed as change in mean blood pressure at 100 mg/kg, po qd measured on day 2. The class given is functional, Canis lupus familiaris. The gist of the method: as §2
Data set [6] has as its system Canis familiaris. The data set can be described thus: Toxicity in unanesthetized renal hypertensive Mongrel dog model assessed as change in heart rate at 100 mg/kg, po qd measured on day 1. As to conditions: in vivo. Set-up: dose 100 mg/kg, route oral. The class given is organism-based, Canis lupus familiaris. The gist of the method: (§3)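 Heart rate in unanesthetized renal hypertensive dogs was counted manually from the transducer-recorded arterial pressure trace. Oral dosing was once daily as solid in a gelatin capsule. Readings were at 1.5, 3, 6 and 24 h post-dose, and the maximum change per daily session is reported.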

In data set [7] the test system is Canis familiaris. The data set can be described thus: Toxicity in unanesthetized renal hypertensive Mongrel dog model assessed as change in heart rate at 100 mg/kg, po qd measured on day 2. As to conditions: in vivo. Also on record: dose 100 mg/kg, route oral. It is filed as organism-based, Canis lupus familiaris. In short, it runs like this:
as §3

Data set [8] deals with Squirrel monkey. The data set can be described thus: Antihypertensive activity in normotensive squirrel monkey model assessed as decrease in systolic blood pressure at 100 mg/kg, po qd measured on day 2 by sphygmomanometry. The class given is functional, Saimiri sciureus, Artery. The gist of the method: (§4)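 Restrained squirrel monkeys of either sex with tails warmed by infrared lamp. Systolic pressure was measured indirectly with a tail-base occlusion cuff and pulse transducer. Doses were given daily by gavage as a suspension in 3% cornstarch, 5% PEG-400 and 1 drop Tween 80 per 10 mL. Readings were taken 1.5, 3, 5 and 24 h post-dose. Values are the peak change after each dose, analysed by paired t test.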

Data set [9] has as its system Squirrel monkey. The data set can be described thus: Antihypertensive activity in normotensive squirrel monkey model assessed as decrease in systolic blood pressure at 100 mg/kg, po qd measured on day 1 by sphygmomanometry. The class given is functional, Saimiri sciureus, Artery. In short, it runs like this: as §4
Data set [10] has as its system Squirrel monkey. The data set can be described thus: Antihypertensive activity in normotensive squirrel monkey model assessed as decrease in systolic blood pressure at 100 mg/kg, po qd measured on day 3 by sphygmomanometry. It is filed as functional, Saimiri sciureus, Artery. In short, it runs like this: as §4
Data set [11] relates to Squirrel monkey. The data set can be described thus: Antihypertensive activity in normotensive squirrel monkey model assessed as decrease in systolic blood pressure at 100 mg/kg, po qd measured on day 4 by sphygmomanometry. The class given is functional, Saimiri sciureus, Artery. In short, it runs like this: as §4
Data set [12] deals with Squirrel monkey. The data set can be described thus: Toxicity in normotensive squirrel monkey model assessed as change in heart rate at 100 mg/kg, po qd measured on day 2. The following applies: in vivo. It is filed as organism-based, Saimiri sciureus. Set-up: dose 100 mg/kg, route oral. The gist of the method: (§5)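 Heart rate in restrained, tail-warmed squirrel monkeys was counted manually from the tail-cuff pressure record. Daily gavage used a suspension in 3% cornstarch, 5% PEG-400 and 1 drop Tween 80 per 10 mL. Monitoring was at 1.5, 3, 5 and 24 h after each dose, and the peak change per administration is reported. Paired t test.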

In data set [13] the test system is Squirrel monkey. The data set can be described thus: Toxicity in normotensive squirrel monkey model assessed as change in heart rate at 100 mg/kg, po qd measured on day 1. The class given is organism-based, Saimiri sciureus. Set-up: dose 100 mg/kg, route oral. As to conditions: in vivo. In short, it runs like this:
as §5

Data set [14] deals with Squirrel monkey. The data set can be described thus: Toxicity in normotensive squirrel monkey model assessed as change in heart rate at 100 mg/kg, po qd measured on day 3. It is filed as organism-based, Saimiri sciureus. Also on record: dose 100 mg/kg, route oral. As to conditions: in vivo. The gist of the method:
as §5

The test system of data set [15] is Squirrel monkey. The data set can be described thus: Toxicity in normotensive squirrel monkey model assessed as change in heart rate at 100 mg/kg, po qd measured on day 4. It is filed as organism-based, Saimiri sciureus. Set-up: dose 100 mg/kg, route oral. As to conditions: in vivo. The gist of the method: as §5
The test system of data set [16] is Canis familiaris. The data set can be described thus: Toxicity in unanesthetized renal hypertensive Mongrel dog model assessed as emesis at 100 mg/kg, po qd measured on day 1 to 4. Set-up: dose 100 mg/kg, route oral. The class given is organism-based, Canis lupus familiaris. The following applies: in vivo.

In the case of `O=C(O)c1ccc([S+]([O-])Cc2cccc(C(F)(F)F)c2)cn1` (stereo unspecified), the Activity is over 40 mmHg in the data set with Rattus norvegicus [1]; over 60 mmHg in the data set on Rattus norvegicus [2]; “Toxic” in the data set with Rattus norvegicus [3]; -7 mmHg in the data set with Canis familiaris [4]; -10 mmHg with Canis familiaris [5]; 10 bpm in the data set with Canis familiaris [6]. For the same molecule, the Activity in the data set on Canis familiaris [7] is listed as 2 bpm; in the data set with Squirrel monkey [8], -29 mmHg; in the data set on Squirrel monkey [9], -30 mmHg; in the data set with Squirrel monkey [10], -19 mmHg; with Squirrel monkey [11] it was -19 mmHg; in the data set on Squirrel monkey [12], -83 bpm. Further, the Activity in the data set on Squirrel monkey [13] is recorded as -43 bpm; with Squirrel monkey [14], -73 bpm; in the data set on Squirrel monkey [15] it was -33 bpm; in the data set on Canis familiaris [16], “Non-toxic”.
